Results on 97 compounds are retold here after ChEMBL document CHEMBL4513216, “Probing the Open Global Health Chemical Diversity Library for Multistage-Active Starting Points for Next-Generation Antimalarials” (ACS Infect Dis, 2020).

Each structure is given as a SMILES string.

This data set is described as follows: Toxicity liver stage against HepG2, at 10uM. Also on record: test concentration 10 uM, cell line HepG2-A16-CD81EGFP. Conditions: human, HepG2-A16-CD81EGFP cells; read-out: INHIBITION
It is filed as cell-based. In short, it runs like this: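 Uninfected HepG2-A16-CD81EGFP cells, 3 × 10^3 per well, 1536-well, plated on prespotted compound at 10 μM final, parasite-free screening media added to match infected plates; puromycin 10 μM positive, DMSO 0.5% negative; run in parallel with 48 h PbLuc assay at 37 °C, 5% CO2; viability by CellTiter-Glo luminescence, normalized to controls.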
With `CC(C(=O)N(Cc1ccccc1)CC(F)(F)F)S(C)(=O)=O` (configuration not stated), the cytotoxicity at 10 µM amounted to 11%. To `Cc1ccc(-c2nn(C)c(C(=O)O)c2Br)cc1` belongs -49.7%; to `Cc1cccc2c1nc(CCO)n2-c1ccc(C(=O)N2CCOCC2)o1`, 3.69%; to `Cc1csc(C2(NCC(O)COC(C)C)CCCC2)n1` (configuration not stated), 4.53%. In the case of `CN(C)[C@@H]1CO[C@H](CNC(=O)Nc2ccccc2)[C@H]1O`, the cytotoxicity at 10 µM was -0.713%. Consider `O=C(Cc1ccc2c(c1)OCCCO2)Nc1nnn[nH]1`, for which the cytotoxicity at 10 µM is -4.66%. To `CSCC(CCO)NC(=O)c1cccc(F)c1Cl` (configuration not stated) belongs 11.7%. Take `CNC(=O)N1CCc2nc(C(=O)Nc3cccnc3)sc2CC1`: the cytotoxicity at 10 µM came to 1.99%. Next, `Cc1cccc(OCCC(=O)NCC2CN(C)CCO2)c1C` (configuration not stated): -6.3%; `N#Cc1ccnc(N2CCN(C(=O)NC3CCS(=O)(=O)C3)CC2)c1` (configuration not stated): -6.83%; `Cc1c(C)n(Cc2ccccn2)c2nc3c(c(N)c12)CCCCCC3`: 9.15%.

Turning to `CCCC1c2cccn2CCN1C(=O)c1cc(CC)no1` (configuration not stated), the cytotoxicity at 10 µM is -14.9%. Next, `Cn1cc(C2(C)CN(Cc3ccc(Cl)c(F)c3)CCO2)cn1` (configuration not stated): 4.98%; `O=C(Cc1ccccc1Cl)Nc1ccn(CCN2CCOCC2)n1`: -5.44%. As to `CCn1cnnc1CNC(=O)N1CCOC(c2ccccc2Cl)C1` (configuration not stated), the cytotoxicity at 10 µM is 9.32%.

For `Cc1cn2cc(C(=O)NC3CCCN(c4ncccn4)C3)ccc2n1` (configuration not stated), the cytotoxicity at 10 µM was 12.1%. As to `Cc1nc(CN2CCCCC2CCc2ccc(O)cc2)no1` (configuration not stated), the cytotoxicity at 10 µM came out at 1.18%. On to `CCCn1cc(C(=O)N(C)Cc2nc(-c3ccccn3)no2)c(C)n1`, for which the cytotoxicity at 10 µM was found to be 0.334%. In the case of `Cc1cc(-n2cncn2)n2ncnc2n1`, the cytotoxicity at 10 µM is -4.05%. To `CS(=O)(=O)NCc1ncn2c1CN(CCN1CCCC1)CCC2` belongs -74.9%; to `Cc1nc(CCN2CCCCC2)n(-c2ccc(F)cc2)n1`, -2.23%. `CCOC(=O)COc1ccc(C(C)=O)c(O)c1`: the cytotoxicity at 10 µM is -19.3%. Regarding `CC(=O)N1CC(=O)N(c2cnn(C)c2)CC12CCN(Cc1nccs1)C2` (configuration not stated), the cytotoxicity at 10 µM is 6.03%. With `COc1cccc(CCNS(=O)(=O)c2ccc(NC(C)=O)cc2)c1`, the cytotoxicity at 10 µM turned out to be 1.54%.

`CCN(CC)C(=O)CCNc1cncc(-n2nc(C)cc2C)n1`: the cytotoxicity at 10 µM turned out to be 2.41%. Next, `CCCS(=O)(=O)CC(=O)Nc1ccsc1`: -5.61%; `Cc1csc(NC(=O)C2CSCCC(=O)N2)n1` (configuration not stated): 4.14%.

As for `COCCOCC1(CNC(=O)c2ccc(OC)cc2)C[C@@H](O)[C@@H](O)C1` (some centres not stated), the cytotoxicity at 10 µM was determined as 0.0221%. Turning to `COCc1nc(CNC(=O)c2cc(C)c(C)[nH]c2=O)no1`, the cytotoxicity at 10 µM turned out to be 4.19%. Regarding `CC(=O)CSc1nc2c(cnn2CCO)c(=O)[nH]1`, the cytotoxicity at 10 µM is -2.22%. On to `c1cnn(C[C@@H]2C[C@@H]3CN(CC4CC4)CC[C@@H]3N2c2nccs2)c1`, for which the cytotoxicity at 10 µM turned out to be 9.1%. Turning to `Cc1ccccc1C(C(=O)N1CCN(C(=O)c2ccc[nH]2)CC1)N(C)C` (configuration not stated), the cytotoxicity at 10 µM is -7.98%.

Regarding `Cc1nn(C)c(C)c1CN(Cc1cccn1-c1cccnc1)C(C)C`, the cytotoxicity at 10 µM is -3.16%. As to `CCc1ccc(C(=O)N2CC[C@](C)(O)[C@H](C)C2)[nH]1`, the cytotoxicity at 10 µM came out at 2.27%. `Cc1c(F)cc(C(=O)O)cc1S(=O)(=O)Nc1ccccc1`: the cytotoxicity at 10 µM is -4.54%. On to `COC(=O)CN(C(=O)c1cc(C(C)C)no1)c1cccc(F)c1`, for which the cytotoxicity at 10 µM came out at 11.3%. Regarding `CC(C)c1noc(C(C)N2CCC(c3nc4ccccc4o3)CC2)n1` (configuration not stated), the cytotoxicity at 10 µM was determined as 8.05%. `CCOCc1cncc2c1CCN(S(=O)(=O)c1ccc(C)cc1)C2`: the cytotoxicity at 10 µM turned out to be 11.2%.

With `Cc1cc(N2CCc3c(nc(C(C)C)n3C)C2)nc(N)n1`, the cytotoxicity at 10 µM is -6.79%. Regarding `CN(c1cccnc1N1CCCC1)S(=O)(=O)c1cnn(C)c1`, the cytotoxicity at 10 µM was -4.28%.

For `NC(=O)CNC(c1ccccc1)c1ccc(OC(F)F)cc1` (configuration not stated), the cytotoxicity at 10 µM came to 58.2%.

On to `CCc1csc(C2CCCN(C(=O)c3cc(Cl)c[nH]3)C2)n1` (configuration not stated), for which the cytotoxicity at 10 µM was -9.83%.

Turning to `Cc1cccc(CNc2n[nH]c(C)n2)c1`, the cytotoxicity at 10 µM was -4.09%. As to `Cc1cc(C)cc(CNC(C)c2c(C)nn(C)c2C)c1` (configuration not stated), the cytotoxicity at 10 µM is 5.14%. On to `CCOC(C)C(=O)NCCNS(C)(=O)=O` (configuration not stated), for which the cytotoxicity at 10 µM is -5.29%. `CN(CCNS(C)(=O)=O)CC(c1cccs1)N1CCOCC1` (configuration not stated): the cytotoxicity at 10 µM is -3.43%. To `CCC1(CC)CC(=O)N(CC(O)c2cccc(F)c2)C1=O` (configuration not stated) belongs -3.43%; to `CNc1nc(C(=O)N2C[C@@H]3CC[C@H]2CN(C2CCOCC2)C3)cs1`, 4.84%. As for `Cc1ccc(CNc2cc3c(cc2Cl)NC(=O)CO3)cc1C`, the cytotoxicity at 10 µM worked out at 0.651%. To `COc1ccc(CNC(=O)CNc2cc3c(cc2Cl)OCCCO3)cc1` belongs 3.25%; to `Cc1ccccc1N1CC2(CCN(S(=O)(=O)C3CC3)C2)CC1=O` (configuration not stated), 3.12%.

With `CN(C)C(=O)CN1CCC2(CCCN(Cc3ccsc3)C2)C1=O` (configuration not stated), the cytotoxicity at 10 µM was -106%.

Consider `CNS(=O)(=O)c1cccc(CNC(=O)c2cc(C)no2)c1`, for which the cytotoxicity at 10 µM was -10.3%. In the case of `Cc1ccc(OCCCNC(=O)CN(C)c2ccc(C#N)cn2)cc1`, the cytotoxicity at 10 µM was 4.01%. With `CC(C#N)CSc1ccccc1NCC(=O)NC(=O)NC(C)(C)C` (configuration not stated), the cytotoxicity at 10 µM came to 11.7%. Next, `COc1ccccc1C(=O)NC[C@H]1COCc2nc3c(C)cccc3n21`: 0.331%; `c1cncc(CN2Cc3nccn3CC(Cn3cncn3)C2)c1` (configuration not stated): -136%; `COCCN1C[C@@H]2[C@@H](OC)CCN(Cc3cccc(C)n3)[C@@H]2C1`: -9.41%. As to `CCO[C@H]1COC[C@@H]1NC(=O)CCc1nc(-c2ccccc2)no1`, the cytotoxicity at 10 µM was found to be 15.8%. For `CCc1nc(CN(C)C(=O)NC(C)c2cccc(NC(C)=O)c2)cs1` (configuration not stated), the cytotoxicity at 10 µM is -4.85%. In the case of `Cc1ccc(C(=O)NC(CN2CCCC2=O)c2ccccc2)cn1` (configuration not stated), the cytotoxicity at 10 µM was -4.6%. Next, `CCN1CCCC1Cn1ccc2ccc(C(=O)OC)cc2c1=O` (configuration not stated): -7.86%; `Cc1nc([C@@H]2C[C@@H]3CCN(C(=O)c4ccsc4)C[C@H]3O2)no1`: -8.44%. To `CNC(=O)c1cccnc1NCc1ccc(Cn2ccnc2)cc1` belongs 90.3%; to `CCc1cc(NC(=O)c2cccc(OCC(F)(F)F)n2)[nH]n1`, -1.42%; to `Cc1nc(CN2CCC(O)(c3ccccc3F)CC2)c2ccccn12`, 2.45%. On to `CS(=O)(=O)N1CCc2[nH]cnc2C12CCN(C(=O)c1ccccc1)CC2`, for which the cytotoxicity at 10 µM was -2.66%. Take `CC(=O)N1CCN(C(=O)CN(C)c2ccc(Cl)cn2)CC1`: the cytotoxicity at 10 µM was found to be 1.79%. To `CC(C)OC[C@H]1CCC[C@]12CN(S(=O)(=O)c1cn(C)cn1)CCO2` belongs 5.19%. Next, `Cc1csc(NC(=O)CN2CCCC(Cn3nc(C)nc3C)C2)n1` (configuration not stated): -3.95%; `O=C(c1cccnc1)N1CCC2(CC1)CNc1c(F)cccc12`: -1.02%; `O=C(NCc1nnc2n1CCC2)N1CCc2sccc2C1`: -12.5%. For the compound `COc1cccc(C(=O)NCCCN2CCc3ccccc3C2)c1OC`, the cytotoxicity at 10 µM was determined as 6.67%. `CC(C)NC(=O)CC1CC2(CCN(S(C)(=O)=O)CC2)c2ccccc21` (configuration not stated): the cytotoxicity at 10 µM was -2.48%. Turning to `Cc1cccc(CN2CCCn3c(nnc3Cn3cccn3)C2)n1`, the cytotoxicity at 10 µM was -0.124%. With `Cc1nc(C2CCCN2Cc2cc(Cl)c3c(c2)OCCCO3)no1` (configuration not stated), the cytotoxicity at 10 µM stood at 10.3%. For `CCn1c(CC2CCN(C(=O)c3cc(CC(C)C)on3)CC2)n[nH]c1=O`, the cytotoxicity at 10 µM was -2.7%. Regarding `CCOC(=O)[C@H]1[C@@H](O)C(=O)N(C)C12CCN(C(=O)OCC)CC2`, the cytotoxicity at 10 µM was -7.83%. `OC1(CN2CCCC2)COCCN(c2nccs2)C1` (configuration not stated): the cytotoxicity at 10 µM was -7.64%.

Regarding `Clc1ccc(CNc2ccc(Cl)cn2)cc1`, the cytotoxicity at 10 µM was 6.96%.

`CCS(=O)(=O)NCCN(CCO)C1CCc2ccccc21` (configuration not stated): the cytotoxicity at 10 µM turned out to be 14.4%. In the case of `CN(C)C(=O)CO[C@H]1COCCN(C2CCOCC2)C1`, the cytotoxicity at 10 µM turned out to be 3.64%. As for `Cc1cccc(N(C)S(=O)(=O)c2cc(C(=O)O)cs2)c1`, the cytotoxicity at 10 µM was -6.12%. With `O=C(CSc1ccccc1)N1C[C@@H]2CC[C@H]1CN(Cc1ccncc1)C2`, the cytotoxicity at 10 µM was -0.143%. On to `CCN(CCC(F)(F)F)C(=O)Nc1cccc(N2CCOCC2)c1`, for which the cytotoxicity at 10 µM is -8.02%. As to `CCN1CCC2(CC1)CC(Nc1ncccn1)CO2` (configuration not stated), the cytotoxicity at 10 µM is -21.6%. `CN(C)c1ncccc1C(=O)N1CCCN(c2cccnn2)CC1`: the cytotoxicity at 10 µM amounted to 9.41%. As for `Cn1ccnc1CN1CCC(c2nc3ccccc3n2C)CC1`, the cytotoxicity at 10 µM came out at 1.42%. `OC(CNCc1nnc2ccccn12)c1ccc2c(c1)OCCCO2` (configuration not stated): the cytotoxicity at 10 µM was 2.93%. `O=C(NCCc1nc(-c2ccccn2)no1)c1ccc(C2CCCO2)s1` (configuration not stated): the cytotoxicity at 10 µM was 5.65%. To `Cc1cccc(Oc2ccccc2CNC(=O)C2CCNC(=O)C2)c1` (configuration not stated) belongs 3.6%. To `O=C(COc1coc(CN2CCCCC2)cc1=O)Nc1ccccc1Cl` belongs 3.72%; to `CC(=O)c1cccc(OCCCC(=O)N(C)CC(N)=O)c1`, 17.3%. As for `Cn1cc(CN2CCc3c(nc(-c4ccccn4)[nH]c3=O)C2)cn1`, the cytotoxicity at 10 µM is -5.05%. Next, `CN1CCN(S(C)(=O)=O)c2cc(F)ccc21`: -1.15%; `CC(=O)c1cccc(S(=O)(=O)NCC(C)(O)c2cccs2)c1` (configuration not stated): -17%. On to `CNC(=O)CN1CCO[C@H]2CN(C(=O)C3CC3)C[C@H]21`, for which the cytotoxicity at 10 µM turned out to be 7.52%.
